What was measured:
[1] = molecular target: Protein farnesyl/geranylgeranyl transferase (Homo sapiens) (UniProt P49354+P49356+P53609); test: Relative IC50 for farnesyl and geranylgeranyl transferase; assay type: protein-complex assay
[2] = molecular target: T1, Protein farnesyltransferase (Homo sapiens, UniProt P49354+P49356); test: Inhibition of recombinant farnesyltransferase (mFTase) in scintillation proximity assay; assay type: protein-complex assay
Procedure, shortened: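 Recombinant mammalian FTase in scintillation proximity assay with streptavidin beads. Substrates: tritiated FPP (15–30 Ci/mmol, final 0.12 μM) and biotin-Aha-TKCVIM peptide (final 0.1 μM). IC50 determined. Ki from the same system with varied tritiated FPP concentrations.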

[3] = molecular target: Geranylgeranyl transferase type I (Homo sapiens, UniProt P49354+P53609); test: Inhibition of recombinant Geranylgeranyl transferase type I in scintillation proximity assay; assay type: protein-complex assay
Procedure, shortened: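 Recombinant mammalian GGTase I in scintillation proximity assay with streptavidin beads, using tritiated GGPP and biotin-Aha-TKCVIL peptide as substrates. Run in the same manner as the FTase assay. IC50 and Ki values determined.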

NIH3T3 [4] = test: Inhibition of anchorage independent growth of H-Ras(61L)-transformed NIH3T3 fibroblasts in soft agar; assay type: functional, cell-based; details: Mus musculus
Procedure, shortened: (§1)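 NIH3T3 fibroblasts transfected with H-Ras(61L) (H-Ras-F) or H-Ras(61L)CVLL (H-Ras-GG), kept in DMEM with 10% calf serum and 1% antibiotic/antimycotic at 37 °C, 10% CO2. Two-layer soft agar (0.6% bottom, 0.3% top). Cells seeded in the top layer with compound in ethanol over a concentration range, added only at seeding. Grown 2 weeks at 37 °C. Colonies stained with p-iodonitrotetrazolium violet 24 h before image-analysis count. IC50 reported.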

NIH3T3 [5] = test: Inhibition of anchorage independent growth of H-Ras(61L)CVLL-transformed NIH3T3 fibroblasts in soft agar; assay type: functional, cell-based; details: Mus musculus; procedure, shortened: as §1
[6] = molecular target: T1, Protein farnesyltransferase; test: Relative Vmax compared to FPP in continuous spectrofluorimetric assay
[7] = system: C=C/C(=C\COP(=O)(O)OP(=O)(O)O)CC/C=C(\C)CCC=C(C)C; test: (§2) Km determined in continuous spectrofluorimetric assay; assay type: protein-complex assay; details: Homo sapiens
Procedure, shortened: (§3)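 Continuous fluorimetric assay with recombinant mammalian FTase and dansyl-GCVLS peptide. Buffer: Tris-HCl pH 7.0, DTT, MgCl2, ZnCl2, with 0.4% n-dodecyl-β-D-maltoside solution. Premixed 5 min at 30 °C. Isoprenoid diphosphate at final 0.10 to 5 μM. Reaction started with enzyme. Fluorescence (ex 350, em 486 nm) read for 300 s at 30 °C. Linear rate converted to μM/s using a separately measured enhancement factor for each substrate. Km derived from the rates.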

[8] = system: C=CC/C(=C\COP(=O)(O)OP(=O)(O)O)CC/C=C(\C)CCC=C(C)C; test: as §2; assay type: protein-complex assay; details: Homo sapiens; procedure, shortened: as §3

Compound | Ratio [1] | IC50 [2] | IC50 [3] | IC50 (NIH3T3 [4]) | IC50 (NIH3T3 [5]) | also measured
CC(C)=CCC/C(C)=C/CC/C(=C/COP(=O)(O)OP(=O)(O)O)c1ccccc1 | > 340 | 0.299 µM | > 100 µM |  |  | 
CC/C(=C\CO)CC/C=C(\C)CCC=C(C)C |  |  |  | > 25 µM | > 25 µM | 
C=CC/C(=C\COP(=O)(O)OP(=O)(O)O)CC/C=C(\C)CCC=C(C)C | > 530 | 0.189 µM | > 100 µM |  |  | Krel [6]: 0.0711
CC(C)=CCC/C(C)=C/CC/C(=C/COP(=O)(O)OP(=O)(O)O)C(C)(C)C | 1600 | 0.031 µM | 50 µM |  |  | 
C=CC/C(=C\COP(=O)(O)OP(=O)(O)O)CC/C=C(\C)CC/C=C(\C)CCC=C(C)C | 7.5 | 0.453 µM |  |  |  | 
C=C/C(=C\CO)CC/C=C(\C)CCC=C(C)C |  |  |  | 10.9 µM | 14.1 µM | 
C=C/C(=C\COP(=O)(O)OP(=O)(O)O)CC/C=C(\C)CCC=C(C)C | 600 | 0.173 µM | 100 µM |  |  | Krel [6]: 0.524
CC(C)=CCC/C(C)=C/CC/C(=C/CO)c1ccccc1 |  |  |  | > 25 µM | > 25 µM | 
C=CC/C(=C\CO)CC/C=C(\C)CC/C=C(\C)CCC=C(C)C |  |  |  | > 25 µM | 4.6 µM | 
Protein farnesyltransferase (Homo sapiens) (from UniProt P49354+P49356) |  |  |  |  |  | Km [7]: 0.156 µM; Km [8]: 0.703 µM
C=C/C(=C\CO)CC/C=C(\C)CC/C=C(\C)CCC=C(C)C |  |  |  | 18 µM | 13.9 µM | 
C=CC/C(=C\CO)CC/C=C(\C)CCC=C(C)C |  |  |  | 10.2 µM | > 25 µM | 
C=C/C(=C\COP(=O)(O)OP(=O)(O)O)CC/C=C(\C)CC/C=C(\C)CCC=C(C)C | 4.3 | 0.715 µM | 3.05 µM |  |  | 
CC/C(=C\COP(=O)(O)OP(=O)(O)O)CC/C=C(\C)CCC=C(C)C | > 460 | 0.215 µM | > 100 µM |  |  | 
